Read-outs that look alike come from different tables or passages of the source.
Experiments:
U87MG cells = experiment: MTT cell proliferation assay; assay type: cell-based; conditions: read-out: Anti-proliferative activity IC50, U87MG
U251 cells = experiment: MTT cell proliferation assay; assay type: cell-based; conditions: read-out: Anti-proliferative activity IC50, U251
T98G cells = experiment: MTT cell proliferation assay; assay type: cell-based; conditions: read-out: Anti-proliferative activity IC50, T98G
MDM2 and CDK4 = experiment: TR-FRET inhibition at concentrations below 1.0 μmol/L; assay type: biochemical; conditions: target per compound not stated
U251 xenografts = experiment: U251 xenograft antitumor activity; assay type: in vivo; conditions: mice; oral; 30 mg/kg; 21 days
How it was run: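 SPF nude mice, 6–8 weeks old, with subcutaneous U251 xenografts; test compound or reference inhibitors given orally at 30 mg/kg, normal saline as vehicle control, analysed at 21 days. Tumor volume, tumor weight and body weight tracked; tumors immunostained for MDM2, P53, P21, pCDK4, pRB and Ki-67, plus TUNEL immunofluorescence, scored as percent positive cells; mean ± SD.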

MDM2 = MDM2 (Homo sapiens, UniProt Q00987); experiment: TR-FRET; assay type: binding; conditions: for inhibition at 1 µM: read-out: Inhibition rate at 1.0 μmol/L, MDM2
Sequence of MDM2 (Q00987 whole entry): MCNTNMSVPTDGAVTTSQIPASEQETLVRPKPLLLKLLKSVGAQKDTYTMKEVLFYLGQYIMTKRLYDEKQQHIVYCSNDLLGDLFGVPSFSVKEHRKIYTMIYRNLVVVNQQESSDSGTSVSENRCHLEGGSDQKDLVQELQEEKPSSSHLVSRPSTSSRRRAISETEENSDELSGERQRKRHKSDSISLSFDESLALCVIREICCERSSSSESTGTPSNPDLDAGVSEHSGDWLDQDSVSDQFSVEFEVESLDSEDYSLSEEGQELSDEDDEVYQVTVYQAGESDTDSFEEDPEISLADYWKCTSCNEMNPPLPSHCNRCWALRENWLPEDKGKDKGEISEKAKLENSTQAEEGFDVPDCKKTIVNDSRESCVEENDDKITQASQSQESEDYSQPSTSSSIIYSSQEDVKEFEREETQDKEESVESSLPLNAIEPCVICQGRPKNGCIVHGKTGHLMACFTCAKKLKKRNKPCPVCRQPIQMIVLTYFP

[1] = 24-h incubation, MTT, mutated P53

Compound | IC50 (U87MG cells; 24-h incubation, MTT, wild-type P53) [µM] | IC50 (U251 cells; [1]) [µM] | IC50 (T98G cells; [1]) [µM] | inhibition at concentrations below 1.0 μmol/L (MDM2 and CDK4) | tumor growth (U251 xenografts) | IC50 (U87MG cells; Homo sapiens, U-87 MG, 24 h) [µM] | IC50 (U251 cells; Homo sapiens, U-251, 24 h) [µM] | IC50 (T98G cells; Homo sapiens, T98G, 24 h) [µM] | inhibition at 1 µM (MDM2) [%] | IC50 (MDM2) [µM]
COc1ccc(C2=N[C@@H](c3ccc(Cl)cc3)[C@@H](c3ccc(Cl)cc3)N2C(=O)N2CCNC(=O)C2)c(OC(C)C)c1 [Nutlin-3a, nutlin-3a, reference compound] | 25.3 ± 2.5 | > 50 | > 50 | 40% to 20% | potently inhibited tumor growth |  |  |  |  | 
CC(=O)c1c(C)c2cnc(Nc3ccc(N4CCNCC4)cn3)nc2n(C2CCCC2)c1=O [Palbociclib, palbociclib, reference compound] |  |  |  |  | potently inhibited tumor growth | 26.4 ± 3.8 | 18.9 ± 2.4 | 29.5 ± 4.5 |  | 
O=C(c1ccc(F)cc1)[C@H]1Cc2c(cc([N+](=O)[O-])cc2[N+](=O)[O-])[C@@H](O)[C@@]12C(=O)Nc1ccccc12 [4m, (1′R,3R,3′S)-3′-(4-Fluorobenzoyl)-1′-hydroxy-5′,7′-dinitro-3′,4′-dihydro-1′H-spiro[indoline-3,2′-naphthalen]-2-one] |  |  |  |  |  | 47.2 ± 3.8 | 39.5 ± 3.8 | 37.1 ± 3.2 | 44.6 ± 3.7 | 
CCOC(=O)[C@H]1Cc2c(cc([N+](=O)[O-])cc2[N+](=O)[O-])[C@@H](O)[C@@]12C(=O)Nc1ccc([N+](=O)[O-])cc12 [4i, Ethyl (1′R,3R,3′S)-1′-hydroxy-5,5′,7′-trinitro-2-oxo-3′,4′-dihydro-1′H-spiro[indoline-3,2′-naphthalene]-3′-carboxylate] |  |  |  |  |  | 25.6 ± 2.8 | 36.2 ± 4.6 | 41.2 ± 6.1 | 47.7 ± 4.1 | 
CCOC(=O)[C@H]1Cc2c(cc([N+](=O)[O-])cc2[N+](=O)[O-])[C@@H](O)[C@@]12C(=O)Nc1cc(Cl)ccc12 [4e, Ethyl (1′R,3R,3′S)-6-chloro-1′-hydroxy-5′,7′-dinitro-2-oxo-3′,4′-dihydro-1′H-spiro[indoline-3,2′-naphthalene]-3′-carboxylate] |  |  |  |  |  | 19.2 ± 4.4 | 28.6 ± 2.9 | 22.5 ± 4.2 | 76.4 ± 6 | 
CCOC(=O)[C@H]1Cc2c(cc([N+](=O)[O-])cc2[N+](=O)[O-])[C@H](O)[C@]12C(=O)Nc1cccc(Br)c12 [4f′, Ethyl (1′S,3S,3′S)-4-bromo-1′-hydroxy-5′,7′-dinitro-2-oxo-3′,4′-dihydro-1′H-spiro[indoline-3,2′-naphthalene]-3′-carboxylate] |  |  |  |  |  | 69.8 | > 50 | > 50 | 54.8 | 
CCOC(=O)[C@H]1Cc2c(cc([N+](=O)[O-])cc2[N+](=O)[O-])[C@H](O)[C@]12C(=O)Nc1ccc(C)cc12 [4j′, Ethyl (1′S,3S,3′S)-1′-hydroxy-5-methyl-5′,7′-dinitro-2-oxo-3′,4′-dihydro-1′H-spiro[indoline-3,2′-naphthalene]-3′-carboxylate] |  |  |  |  |  | > 50 | > 50 | > 50 | 49.2 | 
O=C(c1ccccc1F)[C@H]1Cc2c(cc([N+](=O)[O-])cc2[N+](=O)[O-])[C@@H](O)[C@@]12C(=O)Nc1ccccc12 [4l, (1′R,3R,3′S)-3′-(2-Fluorobenzoyl)-1′-hydroxy-5′,7′-dinitro-3′,4′-dihydro-1′H-spiro[indoline-3,2′-naphthalen]-2-one] |  |  |  |  |  | 32.5 ± 4.7 | 38.7 ± 6.1 | 43.6 ± 4.8 | 47.2 ± 5.71 | 
O=C(c1ccc(Cl)c(Cl)c1)[C@H]1Cc2c(cc([N+](=O)[O-])cc2[N+](=O)[O-])[C@@H](O)[C@@]12C(=O)Nc1ccccc12 [4n, (1′R,3R,3′S)-3′-(3,4-Dichlorobenzoyl)-1′-hydroxy-5′,7′-dinitro-3′,4′-dihydro-1′H-spiro[indoline-3,2′-naphthalen]-2-one] |  |  |  |  |  | 34.9 ± 2.62 | 25.9 ± 3.5 | 32.5 ± 2.9 | 38.4 ± 2.7 | 
CCOC(=O)[C@H]1Cc2c(cc([N+](=O)[O-])cc2[N+](=O)[O-])[C@@H](O)[C@@]12C(=O)Nc1ccc(Cl)cc12 [4d, Ethyl (1′R,3R,3′S)-5-chloro-1′-hydroxy-5′,7′-dinitro-2-oxo-3′,4′-dihydro-1′H-spiro[indoline-3,2′-naphthalene]-3′-carboxylate] |  |  |  |  |  | 8.3 ± 1.5 | 17.8 ± 3.2 | 21.6 ± 4.5 | 82.6 ± 8.4 | 0.52 ± 0.07
CCOC(=O)[C@H]1Cc2c(cc([N+](=O)[O-])cc2[N+](=O)[O-])[C@H](O)[C@]12C(=O)Nc1cc(Cl)ccc12 [4e′, Ethyl (1′S,3S,3′S)-6-chloro-1′-hydroxy-5′,7′-dinitro-2-oxo-3′,4′-dihydro-1′H-spiro[indoline-3,2′-naphthalene]-3′-carboxylate] |  |  |  |  |  | > 50 | > 50 | > 50 | 48.3 | 
CCOC(=O)[C@H]1Cc2c(cc([N+](=O)[O-])cc2[N+](=O)[O-])[C@H](O)[C@]12C(=O)Nc1ccc([N+](=O)[O-])cc12 [4i′, Ethyl (1′S,3S,3′S)-1′-hydroxy-5,5′,7′-trinitro-2-oxo-3′,4′-dihydro-1′H-spiro[indoline-3,2′-naphthalene]-3′-carboxylate] |  |  |  |  |  | 47.9 | > 50 | > 50 | 39.3 | 
COc1ccc(C(=O)[C@H]2Cc3c(cc([N+](=O)[O-])cc3[N+](=O)[O-])[C@@H](O)[C@@]23C(=O)Nc2ccccc23)cc1 [4p, (1′R,3R,3′S)-1′-Hydroxy-3′-(4-methoxybenzoyl)-5′,7′-dinitro-3′,4′-dihydro-1′H-spiro[indoline-3,2′-naphthalen]-2-one] |  |  |  |  |  | 39.9 ± 4.2 | 43.2 ± 5.9 | 45.9 ± 8.1 | 35.7 ± 4.9 | 
CCOC(=O)[C@H]1Cc2c(cc([N+](=O)[O-])cc2[N+](=O)[O-])[C@@H](O)[C@@]12C(=O)Nc1c(F)cccc12 [4c, Ethyl (1′R,3R,3′S)-7-fluoro-1′-hydroxy-5′,7′-dinitro-2-oxo-3′,4′-dihydro-1′H-spiro[indoline-3,2′-naphthalene]-3′-carboxylate] |  |  |  |  |  | 19.4 ± 2.3 | 34.3 ± 4 | 51.6 ± 6.2 | 76.5 ± 13.7 | 
CCOC(=O)[C@H]1Cc2c(cc([N+](=O)[O-])cc2[N+](=O)[O-])[C@H](O)[C@]12C(=O)Nc1ccc(Cl)cc12 [4d′, Ethyl (1′S,3S,3′S)-5-chloro-1′-hydroxy-5′,7′-dinitro-2-oxo-3′,4′-dihydro-1′H-spiro[indoline-3,2′-naphthalene]-3′-carboxylate] |  |  |  |  |  | 60.4 | > 50 | > 50 | 54.2 | 1.8 ± 0.12
